Assay results taken from ChEMBL document CHEMBL5252539, “In vitro biological evaluation of new antimycobacterial salicylanilide-tuftsin conjugates” (Eur J Med Chem, 2017).
≈ marks a conversion by molar mass, not a printed value. Calls of active or inactive are those of the source. The calls are words filed in the database; no cut-off is given here. *1 amine or outer side, *2 acyl side, *3 side chain or, on linkers, in order; H or OH if unused. Where a SMILES comes first, the peptide text is derived from it. [ ]: non-standard residue; d: D form. The star is where a group is joined. X2 = C/C(=N\OCC(=O)*)c1ccc(NC(=O)c2cc(Br)ccc2O)cc1; X1 = C/C(=N\OCC(=O)[*:2])c1ccc(N[*:1])cc1; Benzoyl(5-Br-2-OH) = O=C(c1cc(Br)ccc1O)*; Palmitoyl = CCCCCCCCCCCCCCCC(=O)*; X3 = O=C(c1cc(Cl)ccc1O)*

How the values were obtained:
MONO-MAC-6 = assay: Cytostatic activity against human MONO-MAC-6 cells assessed as reduction in cell viability incubated for 24 hrs by MTT assay; format: functional, cell-based; details: MONO-MAC-6, 24 h
In short: (§1)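 MTT viability assay after 24 h exposure of MonoMac6 human monocytic cells or HepG2 human hepatocellular carcinoma cells. Top concentration 200 μM. IC50 taken from dose-response curves as the concentration reducing viability to 50% of maximal.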

[1] = tested on: Mycobacteroides abscessus; assay: Antimycobacterial activity against Mycobacterium abscessus ATCC 19977 assessed as reduction in colony forming unit after 7 days by serial dilution method; format: functional, organism-based; details: time 7.0 day
In short: (§2)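 MIC determined in Sula semisynthetic medium, pH 6.5, 1 week incubation. Growth inhibition confirmed by plating on Löwenstein-Jensen solid medium and counting CFU. Bacteria inoculated without drug served as growth control.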

[2] = tested on: Mycobacteroides abscessus; assay: Antimycobacterial activity against Mycobacterium abscessus ATCC 19977 assessed as reduction in bacterial growth after 7 days by serial dilution method; format: functional; details: ATCC 19977, 168 h, time 7 day; in short: as §2
[3] = tested on: Mycobacterium tuberculosis; assay: Antimycobacterial activity against Mycobacterium tuberculosis H37Rv ATCC 27294 assessed as reduction in bacterial growth after 28 days by serial dilution method; format: functional; details: H37Rv ATCC 27294, 672 h, time 28 day
In short: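 Broth MIC in Sula semisynthetic medium, pH 6.5; 4-week incubation, with 21-day values […] where indicated. Drug-free inoculated bacteria served as growth control. MIC also expressed as drug content (µg/mL) = MIC (µM) × average SAL molar mass × number of SAL per conjugate / 1000.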

[4] = Selectivity index, ratio of IC50 for cytostatic activity against human MONO-MAC-6 cells to MIC for antimycobacterial activity against Mycobacterium tuberculosis H37Rv ATCC 27294; format: toxicity, cell-based; details: read-out: Selectivity Index
In short: (§3)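 MTT assay on MonoMac6 or HepG2 cells after 24 h exposure, top concentration 200 µM. SI = IC50 (µM)/MIC (µM) against H37Rv from the 4-week Sula medium assay.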

[5] = tested on: Mycobacterium tuberculosis; assay: Antimycobacterial activity against Mycobacterium tuberculosis H37Rv ATCC 27294 assessed as reduction in colony forming unit after 28 days by serial dilution method; format: functional, organism-based; details: time 28.0 day
In short: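 After the 4-week MIC incubation in Sula semisynthetic medium (pH 6.5), growth inhibition confirmed by plating on Löwenstein-Jensen solid medium and counting colony forming units.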

HepG2 = assay: Cytostatic activity against human HepG2 cells assessed as reduction in cell viability incubated for 24 hrs by MTT assay; format: functional, cell-based; details: HepG2, 24 h; in short: as §1
[6] = Selectivity index, ratio of IC50 for cytostatic activity against human HepG2 cells to MIC for antimycobacterial activity against Mycobacterium tuberculosis H37Rv ATCC 27294; format: toxicity, cell-based; details: read-out: Selectivity Index; in short: as §3
[7] = Stability in rat liver lysosomal homogenate assessed as drug degradation at 50 uM and measured upto 24 hrs by HPLC-MS analysis; format: ADME, subcellular, Lysosome; details: tissue homogenate
In short: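 Conjugates incubated in rat liver lysosomal homogenate. Reaction mixtures sampled at 5 min, 1 h, 2 h, 4 h, 8 h and 24 h and analysed by HPLC-MS (chromatograms and mass spectra) to identify intact conjugate, fragments and cleavage sites.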

[8] = tested on: Mycobacterium tuberculosis; assay: […] antimycobacterial activity against Mycobacterium tuberculosis H37Rv ATCC 27294 infected in human MONO-MAC-6 cells assessed as reduction in colony forming unit at 125 uM for 6 days by colony counting based analysis; format: functional, organism-based; details: time 6.0 day
In short: (§4)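 MonoMac6 monolayers infected with H37Rv, then treated with compound at 125 or 250 µM for 3 days. Treatment repeated with fresh compound solution for another 3 days. Intracellular bacteria quantified as CFU against untreated infected cells.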

[9] = tested on: Mycobacterium tuberculosis; assay: […] antimycobacterial activity against Mycobacterium tuberculosis H37Rv ATCC 27294 infected in human MONO-MAC-6 cells assessed as reduction in colony forming unit at 250 uM for 6 days by colony counting based analysis; format: functional, organism-based; details: time 6.0 day; in short: as §4

Compound	IC50 (MONO-MAC-6) [µM]	Activity [1]	MIC [2] [µM]	MIC [3] [µM]	selectivity ratio [4]	Activity [5]	IC50 (HepG2) [µM]	selectivity ratio [6]	Stability [7]	Activity [8]	Activity [9]
CC(=O)c1ccc(NC(=O)c2cc(Cl)ccc2O)cc1	16.1	Active	34.5 (≈ 10 µg/mL)	8.6 (≈ 2.49 µg/mL)	1.9	Active	7.9	0.9	–	–	–
C/C(=N\OCC(=O)N[C@H](C(=O)N[C@@H](CCCCN)C(=O)N1CCC[C@H]1C(=O)N1CCC[C@H]1C(=O)N[C@@H](CCCNC(=N)N)C(=O)O)[C@@H](C)O)c1ccc(NC(=O)c2cc(Br)ccc2O)cc1	> 200	–	–	–	> 9.9	–	> 200	> 9.9	Unstable	–	–
O=Cc1ccc(O)c(C(=O)Nc2ccc(C(F)(F)F)cc2)c1	21.5	Active	129 (≈ 40 µg/mL)	25.9 (≈ 8.01 µg/mL)	0.8	Active	17.6	0.7	–	–	–
C/C(=N\OCC(=O)NCC(=O)N[C@@H](Cc1ccccc1)C(=O)N[C@@H](CC(C)C)C(=O)NCC(=O)N[C@H](C(=O)N[C@@H](CCCCN)C(=O)N1CCC[C@@H]1C(=O)N1CCC[C@H]1C(=O)N[C@H](CCCNC(=N)N)C(=O)O)[C@@H](C)O)c1ccc(NC(=O)c2cc(Br)ccc2O)cc1	–	Active	–	–	–	Active	–	–	–	inactive	Active
C/C(=N\OCC(=O)NCC(=O)N[C@@H](Cc1ccccc1)C(=O)N[C@@H](CC(C)C)C(=O)NCC(=O)N[C@H](C(=O)N[C@@H](CCCCN)C(=O)N1CCC[C@@H]1C(=O)N[C@H](CCCNC(=N)N)C(=O)O)[C@@H](C)O)c1ccc(NC(=O)c2cc(Br)ccc2O)cc1	–	Active	–	–	–	Active	–	–	–	Active	Active
C/C(=N\OCC(=O)N[C@H](C(=O)N[C@@H](CCCCN)C(=O)N1CCC[C@H]1C(=O)N1CCC[C@@H]1C(=O)N[C@H](CCCNC(=N)N)C(=O)O)[C@@H](C)O)c1ccc(NC(=O)c2cc(Br)ccc2O)cc1	–	Active	–	–	–	Active	–	–	–	Active	Active
C/C(=N\OCC(=O)NCCCC[C@H](NC(=O)[C@@H]1CCCN1C(=O)[C@H](CCCCN)NC(=O)[C@@H](NC(=O)CNC(=O)[C@H](CCCCNC(=O)CO/N=C(\C)c1ccc(NC(=O)c2cc(Br)ccc2O)cc1)NC(=O)[C@@H]1CCCN1C(=O)[C@H](CCCCN)NC(=O)[C@@H](NC(=O)[C@H](CCCNC(=N)N)NC(=O)[C@@H]1CCCN1C(=O)[C@H](CCCCN)NC(=O)[C@@H](N)[C@@H](C)O)[C@@H](C)O)[C@@H](C)O)C(=O)NCC(=O)O)c1ccc(NC(=O)c2cc(Br)ccc2O)cc1 (H-TKPRTKPK(X2)GTKPK(X2)G-OH)	101	Active	86.9 (≈ 200 µg/mL)	34.8 (≈ 80.1 µg/mL)	2.9	Active	95.2	2.7	–	Active	Active
CCCCCCCCCCCCCCCC(=O)NCCCC[C@H](NC(=O)[C@@H]1CCCN1C(=O)[C@H](CCCCN)NC(=O)[C@@H](NC(=O)CO/N=C(\C)c1ccc(NC(=O)c2cc(Cl)ccc2O)cc1)[C@@H](C)O)C(=O)NCC(=O)N[C@H](C(=O)N[C@@H](CCCCN)C(=O)N1CCC[C@H]1C(=O)N[C@@H](CCCCN)C(=O)NCC(=O)N[C@H](C(=O)N[C@@H](CCCCN)C(=O)N1CCC[C@H]1C(=O)N[C@@H](CCCCN)C(=O)NCC(=O)N[C@H](C(=O)N[C@@H](CCCCN)C(=O)N1CCC[C@H]1C(=O)N[C@@H](CCCCN)C(=O)NCC(N)=O)[C@@H](C)O)[C@@H](C)O)[C@@H](C)O (X3-[X1]TKPK(Palmitoyl)GTKPKGTKPKGTKPKG-NH2)	16.8	Active	75.6 (≈ 200 µg/mL)	94.5 (≈ 250 µg/mL)	0.2	Active	42.9	0.5	–	Active	Active
C/C(=N\OCC(=O)N[C@H](C(=O)N[C@@H](CCCCN)C(=O)N1CCC[C@H]1C(=O)N[C@@H](CCCCN)C(=O)NCC(=O)N[C@H](C(=O)N[C@@H](CCCCN)C(=O)N1CCC[C@H]1C(=O)N[C@@H](CCCCN)C(=O)NCC(=O)N[C@H](C(=O)N[C@@H](CCCCN)C(=O)N1CCC[C@H]1C(=O)N[C@@H](CCCCN)C(=O)NCC(=O)N[C@H](C(=O)N[C@@H](CCCCN)C(=O)N1CCC[C@H]1C(=O)N[C@@H](CCCCN)C(=O)NCC(N)=O)[C@@H](C)O)[C@@H](C)O)[C@@H](C)O)[C@@H](C)O)c1ccc(NC(=O)c2cc(Cl)ccc2O)cc1 (X3-[X1]TKPKGTKPKGTKPKGTKPKG-NH2)	> 200	Active	41.5 (≈ 99.9 µg/mL)	83 (≈ 200 µg/mL)	> 2.4	Active	> 200	> 2.4	–	Active	Active
C/C(=N\OCC(=O)NCC(=O)N[C@@H](Cc1ccccc1)C(=O)N[C@@H](CC(C)C)C(=O)NCC(=O)N[C@H](C(=O)N[C@@H](CCCCN)C(=O)N1CCC[C@H]1C(=O)N[C@@H](CCCCN)C(=O)NCC(N)=O)[C@@H](C)O)c1ccc(NC(=O)c2cc(Br)ccc2O)cc1 ({Benzoyl(5-Br-2-OH)}-[X1]GFLGTKPKG-NH2)	> 200	Active	155 (≈ 200 µg/mL)	31 (≈ 40.1 µg/mL)	> 6.5	Active	163	5.3	Unstable	Active	Active
C/C(=N\OCC(=O)NCC(=O)N[C@@H](Cc1ccccc1)C(=O)N[C@@H](CC(C)C)C(=O)NCC(=O)N[C@H](C(=O)N[C@@H](CCCCN)C(=O)N1CCC[C@H]1C(=O)N[C@@H](CCCCN)C(=O)NCC(=O)O)[C@@H](C)O)c1ccc(NC(=O)c2cc(Br)ccc2O)cc1 ({Benzoyl(5-Br-2-OH)}-[X1]GFLGTKPKG-OH)	> 200	Active	155 (≈ 200 µg/mL)	46.4 (≈ 60 µg/mL)	> 4.3	Active	58	1.3	–	inactive	Active
NNC(=O)c1ccncc1 [ISONIAZID]	–	Active	292 (≈ 40 µg/mL)	1.17 (≈ 0.16 µg/mL)	–	Active	–	–	–	–	–
